By MIC is commonly meant the lowest concentration that inhibits growth of the organism.

Molecules are shown by their SMILES. ≈ marks a conversion by molar mass, not a printed value.

The test concerns Mycobacterium tuberculosis. Kind of test: Antitubercular activity against Mycobacterium tuberculosis H37Rv after 2 weeks. The test is classed as functional. The conditions noted are these: 336 h. The method, boiled down: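 Agar proportion method on Middlebrook 7H10 with OADC; compound mixed into agar at 50-56 °C by serial dilution, final 100 to 0.8 µg/mL, poured into quadrant plates. Inoculum in 7H9 broth adjusted to McFarland no. 1, then diluted 10-2; 33 µL per quadrant. Incubated 35 °C, 10% CO2, 2 weeks; MIC read. Ethambutol as positive control.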
`CC(C)c1ccc2c(c1)C(=O)C[C@H]1C(C)(C)CCC[C@]21C` returned an MIC above 300 µM.
Molecule `COc1cc([C@H]2OC[C@@H]3C(=O)OC[C@@H]32)cc(OC)c1O` showed an MIC of 257 µM (≈ 72.1 µg/mL).
In turn, `C=C(C)[C@@H]1CCC2=C(CCC(C(C)C)=C2)[C@@]1(C)CCC(=O)OC` yielded a minimum inhibitory concentration (MIC) of 38 µM (≈ 12 µg/mL).
With `C=C(C)[C@@H]1CCc2cc(C(C)C)ccc2[C@@]1(C)CCC(=O)OC` the figure was 153 µM (≈ 48.1 µg/mL); with `CCCCCCCCCCCCCC(=O)OCCc1ccc(O)cc1`, above 300 µM.
With `CC(C)c1ccc2c(c1)CC[C@H]1C(C)(C)C(=O)CC[C@]21C`, the MIC is 148 µM (≈ 42.1 µg/mL).
With `C=C(C)[C@@H]1CC=C2C=C(C(C)C)CC[C@]2(O)[C@@]1(C)CCC(=O)O` [9R-HYDROXYCALLICARPIC ACID A] the figure was 113 µM (≈ 36 µg/mL).
With `COc1ccc(-c2cc(=O)c3c(O)cc(O)cc3o2)cc1` [ACACETIN] the figure was 282 µM (≈ 80.1 µg/mL); with `COc1ccc(-c2oc3cc(OC)c(OC)c(O)c3c(=O)c2OC)cc1OC` [ARTEMETIN], 186 µM (≈ 72.1 µg/mL); with `CC[C@H](CC[C@@H](C)[C@H]1CC[C@H]2[C@@H]3CC=C4CC(=O)CC[C@]4(C)[C@H]3CC[C@]12C)C(C)C` [BETA-SITOSTENONE], above 300 µM.
`C=C(C)[C@@H]1CC=C2C=C(C(C)C)CC[C@@H]2[C@@]1(C)CCC(=O)O` [CALLICARPIC ACID A] had an MIC of 238 µM (≈ 72.1 µg/mL).
`C=C(C)[C@@H]1CCC2=C(C(=O)C=C(C(C)C)C2=O)[C@@]1(C)CCC(=O)O` [CALLICARPIC ACID B] gave an MIC of 63.6 µM (≈ 21 µg/mL).
The same measure for `COc1ccc(-c2oc3cc(OC)c(OC)c(O)c3c(=O)c2OC)cc1O` [CASTICIN]: 214 µM (≈ 80.1 µg/mL); for `CC[C@@H](CO)NCCN[C@@H](CC)CO` [ETHAMBUTOL]: 30.6 µM (≈ 6.25 µg/mL).
The molecule `COc1ccc(-c2oc3cc(OC)c(OC)c(OC)c3c(=O)c2OC)cc1OC` [HEXAMETHOXYFLAVONE] came in with an MIC of 179 µM (≈ 72.1 µg/mL).
With `COc1cc2oc(-c3ccc(O)cc3)c(OC)c(=O)c2c(O)c1OC` [PENDULETIN] the figure was 157 µM (≈ 54.1 µg/mL); with `CC(C)=CCC/C(C)=C/CC/C(C)=C/CC/C=C(\C)CC/C=C(\C)CCC=C(C)C` [SQUALENE], 122 µM (≈ 50.1 µg/mL); with `CCCCCCCCCCCCCCCCCC(=O)O` [STEARIC ACID], above 300 µM.

Source of the values: ChEMBL document CHEMBL1152331, “seco-Abietane diterpenoids, a phenylethanoid derivative, and antitubercular constituents from Callicarpa pilosissima” (2009).
